Laboratory results taken from article PMC5616206 (Toxicology Reports, 2016).
Entries after “also recorded” stand apart in the source; their conditions may differ.

Assays:
[1] = In vitro metabolism by rat liver microsomes; type: in vitro ADME, Sprague-Dawley rat; settings: S9229 incubation, relative to S9229 at time = 0
[2] = Pharmacokinetics of S9229 in rats, single iv or oral dose; type: in vivo, Sprague-Dawley rats; settings: for AUC(0-t) / Cmax / Tmax / Vd / clearance / half-life / bioavailability: Sprague-Dawley, rat, plasma; for AUC0-24hr Ratio / Cmax Ratio: vs 10 mg/kg dose
Method in brief: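 Sprague-Dawley rats, 4/sex, received a 1 mg/kg bw IV bolus in 1% ethanol in saline, with tail-vein sampling from 2 min to 8 h. Oral groups (3/sex/group) were gavaged once with 10, 30 or 100 mg/kg bw in 1% methylcellulose and sampled from 15 min to 24 h. Plasma was assayed for parent and metabolites.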

[3] = In vivo metabolism of S9229 in rats; set-up: species or system Sprague-Dawley rats; settings: rat plasma, 1 h time point, 100 mg/kg bw oral
[4] = system: S. typhimurium strains TA98, TA100, TA1535, TA1537 and E. coli strain WP2 uvrA; assay: Bacterial reverse mutation test; type: cell-based; settings: 50–5000 μg/plate, plate incorporation, ±S9
Method in brief: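 The assay followed OECD Guideline 471 and used S. typhimurium TA98, TA100, TA1535 and TA1537 and E. coli WP2 uvrA. It was run with and without S9 from livers of Aroclor 1254-treated Sprague-Dawley rats. One compound was tested at 21–5000 μg/plate by plate incorporation and pre-incubation. The other was tested at 50–5000 μg/plate in an initial toxicity-mutation test and a confirmatory mutation test.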

[5] = Toxicokinetics of S9229 in the 28-day rat study; type: in vivo, Sprague-Dawley rats; settings: for AUC0-24hr Ratio / Cmax Ratio: vs 10 mg/kg dose; for AUC(0-t) / Cmax / Tmax / half-life: rat, plasma, po; for AUC(0-t): AUC0-24hr
[6] = oral gavage 10 mg/kg bw, female
[7] = oral gavage 30 mg/kg bw, female
[8] = oral gavage 100 mg/kg bw, female
[9] = female, Sprague-Dawley (Crl:CD(SD)), 10 mg/kg, Day 1, 10 mg/kg bw, F
[10] = female, Sprague-Dawley (Crl:CD(SD)), 30 mg/kg, Day 1, 30 mg/kg bw, F
[11] = female, Sprague-Dawley (Crl:CD(SD)), 100 mg/kg, Day 1, 100 mg/kg bw, F
[12] = female, Sprague-Dawley (Crl:CD(SD)), 100 mg/kg, Day 28, 100 mg/kg bw, F
[13] = female, Sprague-Dawley [Crl:CD(SD)], 10 mg/kg, Day 28, 10 mg/kg bw, F
[14] = female, Sprague-Dawley [Crl:CD(SD)], 30 mg/kg, Day 28, 30 mg/kg bw, F
[15] = male, Sprague-Dawley (Crl:CD(SD)), 10 mg/kg, Day 1, 10 mg/kg bw, M
[16] = male, Sprague-Dawley (Crl:CD(SD)), 10 mg/kg, Day 28, 10 mg/kg bw, M
[17] = male, Sprague-Dawley (Crl:CD(SD)), 30 mg/kg, Day 1, 30 mg/kg bw, M
[18] = male, Sprague-Dawley (Crl:CD(SD)), 100 mg/kg, Day 1, 100 mg/kg bw, M
[19] = male, Sprague-Dawley (Crl:CD(SD)), 100 mg/kg, Day 28, 100 mg/kg bw, M
[20] = male, Sprague-Dawley [Crl:CD(SD)], 30 mg/kg, Day 28, 30 mg/kg bw, M

COC[C@@H](CC(C)C)NC(=O)c1ccc(C)c(C)c1 [S9229, (R)-N-(1-methoxy-4-methylpentan-2-yl)-3,4-dimethylbenzamide]
% MS (EIC) Peak Area ([1]; 10 min): 36.4%
% MS (EIC) Peak Area ([1]; 20 min): 1.93%
AUC(0-t) ([2]; female, iv, 1 mg/kg): 1730 ± 376 ng·h/mL
Cmax ([2]; female, iv, 1 mg/kg): 3940 ± 1070 ng/mL
Tmax ([2]; female, iv, 1 mg/kg): 0.03 h
Vd ([2]; female, iv, 1 mg/kg): 2.82 L/kg
clearance ([2]; female, iv, 1 mg/kg): 7.9 mL/min/kg
half-life ([2]; female, iv, 1 mg/kg): 4.33 ± 1.65 h
bioavailability ([2]; female, po): 0.09 to 0.1%
AUC(0-t) ([2]; female, po, 10 mg/kg): 15.2 ± 11.2 ng·h/mL
Cmax ([2]; female, po, 10 mg/kg): 10.5 ± 13.9 ng/mL
Tmax ([2]; female, po, 10 mg/kg): 0.25 h
bioavailability ([2]; female, po, 10 mg/kg): 0.09%
half-life ([2]; female, po, 10 mg/kg): 0.96 ± 0.3 h
AUC(0-t) ([2]; female, po, 30 mg/kg): 49.5 ± 31.7 ng·h/mL
Cmax ([2]; female, po, 30 mg/kg): 55.4 ± 43.9 ng/mL
Tmax ([2]; female, po, 30 mg/kg): 0.25 h
bioavailability ([2]; female, po, 30 mg/kg): 0.1%
half-life ([2]; female, po, 30 mg/kg): 1.82 ± 2.12 h
AUC(0-t) ([2]; female, po, 100 mg/kg): 175 ± 169 ng·h/mL
Cmax ([2]; female, po, 100 mg/kg): 102 ± 124 ng/mL
Tmax ([2]; female, po, 100 mg/kg): 1.67 h
bioavailability ([2]; female, po, 100 mg/kg): 0.1%
half-life ([2]; female, po, 100 mg/kg): 1.03 ± 0.32 h
ratio of female/male AUC0-24hr ([2]; iv 1 mg/kg): 1.02
ratio of female/male Cmax ([2]; iv 1 mg/kg): 1.08
CL as % of hepatic blood flow ([2]; iv, females): 14.4%
CL as % of hepatic blood flow ([2]; iv, males): 13.9%
AUC(0-t) ([2]; male, iv, 1 mg/kg): 1690 ± 416 ng·h/mL
Cmax ([2]; male, iv, 1 mg/kg): 3650 ± 1180 ng/mL
Tmax ([2]; male, iv, 1 mg/kg): 0.03 h
Vd ([2]; male, iv, 1 mg/kg): 3.47 L/kg
clearance ([2]; male, iv, 1 mg/kg): 7.65 mL/min/kg
half-life ([2]; male, iv, 1 mg/kg): 5.38 ± 2.16 h
bioavailability ([2]; male, po): 0.04 to 0.1%
AUC(0-t) ([2]; male, po, 10 mg/kg): 11.3 ± 10 ng·h/mL
Cmax ([2]; male, po, 10 mg/kg): 19.4 ± 24 ng/mL
Tmax ([2]; male, po, 10 mg/kg): 0.25 h
bioavailability ([2]; male, po, 10 mg/kg): 0.07%
half-life ([2]; male, po, 10 mg/kg): 1.38 ± 1.28 h
AUC(0-t) ([2]; male, po, 30 mg/kg): 20.6 ± 3.7 ng·h/mL
Cmax ([2]; male, po, 30 mg/kg): 11.9 ± 0.6 ng/mL
Tmax ([2]; male, po, 30 mg/kg): 0.25 h
bioavailability ([2]; male, po, 30 mg/kg): 0.04%
half-life ([2]; male, po, 30 mg/kg): 1.78 ± 0.69 h
AUC(0-t) ([2]; male, po, 100 mg/kg): 175 ± 57.8 ng·h/mL
Cmax ([2]; male, po, 100 mg/kg): 52.3 ± 12 ng/mL
Tmax ([2]; male, po, 100 mg/kg): 0.83 h
bioavailability ([2]; male, po, 100 mg/kg): 0.1%
half-life ([2]; male, po, 100 mg/kg): 2.24 ± 1.09 h
AUC0-24hr Ratio [2, 6]: 1
Cmax Ratio [2, 6]: 1
AUC0-24hr Ratio ([2]; oral gavage 10 mg/kg bw, male): 1
Cmax Ratio ([2]; oral gavage 10 mg/kg bw, male): 1
AUC0-24hr Ratio [2, 7]: 3.26
Cmax Ratio [2, 7]: 5.28
AUC0-24hr Ratio ([2]; oral gavage 30 mg/kg bw, male): 1.82
Cmax Ratio ([2]; oral gavage 30 mg/kg bw, male): 0.61
AUC0-24hr Ratio [2, 8]: 11.5
Cmax Ratio [2, 8]: 9.68
AUC0-24hr Ratio ([2]; oral gavage 100 mg/kg bw, male): 15.5
Cmax Ratio ([2]; oral gavage 100 mg/kg bw, male): 2.70
parent compound as % of the total peak area [3]: less than 1%
Reverse mutation (in vitro), Result [4]: not mutagenic; also recorded: Negative
AUC0-24hr Ratio ([5]; Day 1, 10 mg/kg bw, F): 1
Cmax Ratio ([5]; Day 1, 10 mg/kg bw, F): 1
AUC0-24hr Ratio ([5]; Day 1, 10 mg/kg bw, M): 1
Cmax Ratio ([5]; Day 1, 10 mg/kg bw, M): 1
AUC0-24hr Ratio ([5]; Day 1, 30 mg/kg bw, F): 1.11
Cmax Ratio ([5]; Day 1, 30 mg/kg bw, F): 0.55
AUC0-24hr Ratio ([5]; Day 1, 30 mg/kg bw, M): 6.62
Cmax Ratio ([5]; Day 1, 30 mg/kg bw, M): 7.06
AUC0-24hr Ratio ([5]; Day 1, 100 mg/kg bw, F): 23.4
Cmax Ratio ([5]; Day 1, 100 mg/kg bw, F): 22.8
AUC0-24hr Ratio ([5]; Day 1, 100 mg/kg bw, M): 48.3
Cmax Ratio ([5]; Day 1, 100 mg/kg bw, M): 61.8
AUC0-24hr Ratio ([5]; Day 28, 10 mg/kg bw, F): 1
Cmax Ratio ([5]; Day 28, 10 mg/kg bw, F): 1
AUC0-24hr Ratio ([5]; Day 28, 10 mg/kg bw, M): 1
Cmax Ratio ([5]; Day 28, 10 mg/kg bw, M): 1
AUC0-24hr Ratio ([5]; Day 28, 30 mg/kg bw, F): 6.90
Cmax Ratio ([5]; Day 28, 30 mg/kg bw, F): 4.85
AUC0-24hr Ratio ([5]; Day 28, 30 mg/kg bw, M): 10.4
Cmax Ratio ([5]; Day 28, 30 mg/kg bw, M): 5.67
AUC0-24hr Ratio ([5]; Day 28, 100 mg/kg bw, F): 68.6
Cmax Ratio ([5]; Day 28, 100 mg/kg bw, F): 57.2
AUC0-24hr Ratio ([5]; Day 28, 100 mg/kg bw, M): 71.1
Cmax Ratio ([5]; Day 28, 100 mg/kg bw, M): 33.6
AUC(0-t) [5, 9]: 11.4 ± 11.1 ng·h/mL
Cmax [5, 9]: 15.6 ± 17 ng/mL
Tmax [5, 9]: 0.5 h
AUC(0-t) [5, 10]: 12.6 ± 2.8 ng·h/mL
Cmax [5, 10]: 8.6 ± 2.6 ng/mL
Tmax [5, 10]: 0.5 h
Tmax ([5]; female, Sprague-Dawley (Crl:CD(SD)), 30 mg/kg, Day 28, 30 mg/kg bw, F): 1 h
half-life ([5]; female, Sprague-Dawley (Crl:CD(SD)), 30 mg/kg, t1/2, Day 1, 30 mg/kg bw, F): 0.95 ± 0.48 h
half-life ([5]; female, Sprague-Dawley (Crl:CD(SD)), 30 mg/kg, t1/2, Day 28, 30 mg/kg bw, F): 2.16 ± 1.3 h
AUC(0-t) [5, 11]: 267 ± 174 ng·h/mL
AUC(0-t) [5, 12]: 144 ± 45.1 ng·h/mL
Cmax [5, 11]: 356 ± 256 ng/mL
Cmax [5, 12]: 74.4 ± 31.7 ng/mL
Tmax [5, 11]: 0.5 h
Tmax [5, 12]: 1 h
half-life ([5]; female, Sprague-Dawley (Crl:CD(SD)), 100 mg/kg, t1/2, Day 1, 100 mg/kg bw, F): 0.97 ± 0.36 h
half-life ([5]; female, Sprague-Dawley (Crl:CD(SD)), 100 mg/kg, t1/2, Day 28, 100 mg/kg bw, F): 0.98 ± 0.1 h
AUC(0-t) [5, 13]: 2.1 ± 1.9 ng·h/mL
Cmax [5, 13]: 1.3 ± 1.3 ng/mL
Tmax [5, 13]: 1 h
AUC(0-t) [5, 14]: 14.5 ± 4.3 ng·h/mL
Cmax [5, 14]: 6.3 ± 3.2 ng/mL
AUC(0-t) [5, 15]: 3.9 ± 0.8 ng·h/mL
AUC(0-t) [5, 16]: 1.5 ± 0.6 ng·h/mL
Cmax [5, 15]: 3.2 ± 1.3 ng/mL
Cmax [5, 16]: 1.2 ± 0.3 ng/mL
Tmax [5, 15]: 0.5 h
Tmax [5, 16]: 1.67 h
half-life ([5]; male, Sprague-Dawley (Crl:CD(SD)), 10 mg/kg, t1/2, Day 1, 10 mg/kg bw, M): 0.9 ± 0.23 h
AUC(0-t) [5, 17]: 25.8 ± 4.3 ng·h/mL
Cmax [5, 17]: 22.6 ± 10.5 ng/mL
Tmax [5, 17]: 0.5 h
half-life ([5]; male, Sprague-Dawley (Crl:CD(SD)), 30 mg/kg, t1/2, Day 1, 30 mg/kg bw, M): 1.16 ± 0.46 h
AUC(0-t) [5, 18]: 188 ± 78.8 ng·h/mL
AUC(0-t) [5, 19]: 107 ± 41.6 ng·h/mL
Cmax [5, 18]: 198 ± 98.5 ng/mL
Cmax [5, 19]: 40.3 ± 20.5 ng/mL
Tmax [5, 18]: 0.5 h
Tmax [5, 19]: 1 h
half-life ([5]; male, Sprague-Dawley (Crl:CD(SD)), 100 mg/kg, t1/2, Day 1, 100 mg/kg bw, M): 1.04 ± 0.04 h
half-life ([5]; male, Sprague-Dawley (Crl:CD(SD)), 100 mg/kg, t1/2, Day 28, 100 mg/kg bw, M): 1.39 ± 0.28 h
AUC(0-t) [5, 20]: 15.6 ± 2.7 ng·h/mL
Cmax [5, 20]: 6.8 ± 2.3 ng/mL
Tmax [5, 20]: 1 h
half-life ([5]; male, Sprague-Dawley [Crl:CD(SD)], 30 mg/kg, t1/2, Day 28, 30 mg/kg bw, M): 1.42 ± 0.28 h
